Data on 7 compounds can be found in ChEMBL document CHEMBL1275284, “Therapeutic potential of sulindac hydroxamic acid against human pancreatic and colonic cancer cells” (Eur J Med Chem, 2010).

Active and inactive are the calls of the source. No cut-off for these calls is given here.

The test system of series [1] is MIA PaCa-2. Put plainly: Cytotoxicity against human MIAPaCa2 cells after 72 hrs by WST-1 assay. Type of series: functional, cell-based. The note with it: MIA PaCa-2, 72 h. A general note: Tetrazolium dyes change colour on reduction, which living cells bring about.
Series [2] can be described thus: Cytotoxicity against human COLO320 cells after 72 hrs by WST-1 assay. The note with it: COLO 320, 72 h. Type of series: functional, cell-based.
For series [3], the system named is MIA PaCa-2. The series can be described thus: Induction of apoptosis in human MIAPaCa2 cells assessed as DNA internucleosomal fragmentation at 200 uM after 48 hrs relative to control. The class given is functional, cell-based. The procedure, abridged:
(§1)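 MIA PaCa-2 or COLO320 cells (DMEM, 10% FBS, 2.5% horse serum, 37 °C, 5% CO2) treated 48 h at 200 µM. Oligonucleosomal fragments in the cytoplasmic fraction measured, along with necrotic death, expressed relative to untreated control. Mean ± SEM, n = 3.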

For series [4], the system named is COLO 320. The series can be described thus: Induction of apoptosis in human COLO320 cells assessed as DNA internucleosomal fragmentation at 200 uM after 48 hrs relative to control. The class given is functional, cell-based. The procedure, abridged: as §1
Series [5] deals with MIA PaCa-2. The series can be described thus: Induction of apoptosis in human MIAPaCa2 cells assessed as increase in caspase 3/7 activation at 200 uM after 24 hrs by spectrofluorimetry relative to control. Type of series: functional. Summed up: (§2)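 Caspase 3/7 activity assayed after 24 h exposure of cells to 200 µM compound. Fluorescent signal of treated cells expressed as a ratio to that of vehicle-only untreated cells. Mean ± SEM, n = 3.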

Series [6] concerns COLO 320. The series can be described thus: Induction of apoptosis in human COLO320 cells assessed as increase in caspase 3/7 activation at 200 uM after 24 hrs by spectrofluorimetry relative to control. The class given is functional. The procedure, abridged:
as §2

In series [7] the test system is HUVEC. Put plainly: Cytotoxicity against HUVEC at 0.1 uM after 96 hrs by trypan blue exclusion test. The class given is cell-based. The note with it: human.
The test system of series [8] is HUVEC. The series can be described thus: Antiangiogenic activity in HUVEC assessed as inhibition of bFGF-induced cell proliferation at 0.1 uM after 96 hrs by haemocytometry. The note with it: Homo sapiens. Type of series: functional, cell-based.
The test system of series [9] is HUVEC. Put plainly: Antiangiogenic activity in HUVEC assessed as inhibition of VEGF-induced cell proliferation at 0.1 uM after 96 hrs by haemocytometry. Type of series: functional, cell-based. To be noted: Homo sapiens.
The test system of series [10] is MIA PaCa-2. Put plainly: Induction of apoptosis in human MIAPaCa2 cells assessed as change in Bax to Bcl2 mRNA expression ratio at 200 uM after 24 hrs by RT-PCR assay relative to control. The class given is functional, cell-based. The procedure, abridged:
(§3)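 Cells exposed 24 h to 200 µM compound. bax and bcl-2 mRNA measured by semi-quantitative RT-PCR, normalized to GAPDH mRNA, and the bax:bcl-2 ratio compared with control. Mean ± SEM, n = 3.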

In series [11] the test system is COLO 320. The series can be described thus: Induction of apoptosis in human COLO320 cells assessed as increase in Bax to Bcl2 mRNA expression ratio at 200 uM after 24 hrs by RT-PCR assay relative to control. The class given is functional. Summed up:
as §3

The IC50 is the concentration at which inhibition is half-maximal. A lower IC50 goes with greater potency. `CC1=C(CC(=O)NO)c2cc(F)ccc2C1=Cc1ccc([S+](C)[O-])cc1` (stereo not drawn): the half-inhibitory concentration (IC50) in series [1] stood at 64.1 µM; in [2] it was 62.5 µM. The result in series [3] and in series [4] was inactive. Further, the “fold change (FC)” value in [5] and in series [6] was 5 each time. Also, the Activity result in series [7] is recorded as “Non-toxic”. The outcome in series [8] and in series [9] was Active.
Regarding `CSc1ccc(/C=C2/C(C)=C(CC(=O)O)c3cc(F)ccc32)cc1` [SULINDAC SULFIDE], the IC50 in [1] stood at 146 µM; in series [2], 38.7 µM. Further, the result in series [3], in series [4] and in [10] was inactive. The result in series [8] and in series [9] was Active.
`CSc1ccc(C=C2C(C)=C(CC(=O)NO)c3cc(F)ccc32)cc1`: the results for the IC50 in series [1] and in series [2] were 32 µM and 6 µM, respectively. Besides, the outcome in [3], in series [4] and in series [10] was inactive. The “fold change (FC)” value in series [5] and in [6] was 5 throughout. The Activity in series [11] is reported as 130%; in series [7], “Non-toxic”. Besides, the outcome in [8] and in series [9] was Active.
In the case of `CC1=C(CC(=O)NO)c2cc(F)ccc2C1=Cc1ccc(S(C)(=O)=O)cc1`, the IC50 in [1] worked out at 44.4 µM; in [2], 26.2 µM. Further, the result in [3] and in [4] was inactive. Moreover, the “fold change (FC)” value in [5] and in [6] was 5 each time. Also, the Activity entry in series [7] is on record as “Non-toxic”. Moreover, the result in series [8] and in [9] was Active.
As to `CC1=C(CC(=O)O)c2cc(F)ccc2/C1=C\c1ccc([S+](C)[O-])cc1` (stereo not drawn) [SULINDAC], the IC50 in series [1] and in series [2] was > 200 µM each time. Besides, the outcome in series [3] and in series [4] was inactive.
As for `CC1(C)OC(=O)C(c2cccc(F)c2)=C1c1ccc(S(C)(=O)=O)cc1`, the IC50 in series [1] and in [2] was > 200 µM each time.
Consider `CC1=C(CC(=O)O)c2cc(F)ccc2/C1=C\c1ccc(S(C)(=O)=O)cc1` [EXISULIND], for which the IC50 in [1] and in series [2] was > 200 µM in each case. The outcome in [3] and in series [4] was inactive. Further, the outcome in [8] and in [9] was Active.
